IC50 and Activity data for 9 molecules are collected here from ChEMBL document CHEMBL1250508, “Synthesis and cytotoxic potency of novel tris(1-alkylindol-3-yl)methylium salts: role of N-alkyl substituents” (Bioorg Med Chem, 2010).

pIC50: −log10 of the molar value. The source made the active and inactive calls. The rule behind the calls is not given here.

In data set [1] the test system is HCT-116. The experiment in a line: Cytotoxicity against human HCT116 cells after 72 hrs by MTT assay. To be noted: HCT-116, 72 h. The format is functional, cell-based. Put shortly: (§1)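 Tumour lines were grown in DMEM with 5% fetal calf serum, 2 mM L-glutamine, penicillin and streptomycin at 37 °C, 5% CO2, and used in log phase. 5×10^3 cells per well were exposed to serial concentrations (each in triplicate; 10 mM DMSO stocks diluted in water) or 0.1% DMSO for 72 h. MTT was added for 2 h, formazan dissolved in DMSO, and A540 read. IC50 was taken at 50% viability versus vehicle.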

For the next data set, the system named is K562. The experiment in a line: Cytotoxicity against human K562 cells after 72 hrs by MTT assay. In kind it is functional, cell-based. To be noted: K562, 72 h. Put shortly:
as §1

The subject of data set [2] is HCT-116. Description: Induction of apoptosis in human HCT116 cells assessed as loss of DNA integrity at 1 uM after 24 to 48 hrs using Annexin V-FITC staining by flow cytometry. In kind it is functional, cell-based.
In data set [3] the test system is HCT-116. Description: Induction of apoptosis in p53 deficient human HCT116 cells at 1 uM after 24 to 48 hrs using Annexin V-FITC staining by flow cytometry. In kind it is functional, cell-based.
The subject of data set [4] is HCT-116. Description: Induction of apoptosis in human HCT116 cells assessed as programmed cell death at 1 uM after 24 to 48 hrs using Annexin V-FITC staining by flow cytometry. In kind it is functional, cell-based. Put shortly: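 HCT116 cells were plated at 5×10^4 per well overnight, given 1 µM for 24–48 h at 37 °C, 5% CO2 (controls without drug), washed with cold saline and harvested. One aliquot was stained with Annexin V-FITC per the manufacturer and analysed by flow cytometry.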

The subject of data set [5] is HCT-116. Description: Induction of apoptosis in human HCT116 cells assessed as internucleosomal DNA fragmentation at 1 uM after 24 to 48 hrs by agarose gel by electrophoresis. In kind it is functional, cell-based. In short, it runs like this: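 HCT116 cells were seeded at 5×10^4 per well overnight and treated with 1 µM for 24–48 h, with drug-free controls. Cells were lysed for 30 min on ice in 350 mM NaCl, 20 mM Tris-HCl pH 7.4, 2 mM MgCl2, 1 mM DTT and 0.5% NP-40. DNA was phenol-chloroform extracted, ethanol/sodium acetate precipitated, and run on a 1% agarose gel.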

In data set [6] the test system is HCT-116. The experiment in a line: Induction of apoptosis in human HCT116 cells assessed as increase of hypodiploid nuclei at sub-G1 phase at 1 uM after 24 to 48 hrs […] by flow cytometry. The format is functional, cell-based. In short, it runs like this: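 HCT116 cells were seeded at 5×10^4 per well overnight, then exposed to 1 µM for 24–48 h at 37 °C with drug-free controls. Cells were washed in cold saline and lysed in 0.1% sodium citrate, 0.3% NP-40, 50 µg/ml RNase A and 10 µg/ml propidium iodide. Flow cytometry on FL2 gave the percentage of hypodiploid (sub-G1) nuclei.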

The next data set deals with SK-BR-3. The experiment in a line: Cytotoxicity against human SK-BR-3 cells after 72 hrs by MTT assay. The format is functional, cell-based. Put shortly:
as §1

Another data set relates to SK-OV-3. Description: Cytotoxicity against human SKOV3 cells after 72 hrs by MTT assay. The format is functional, cell-based. Put shortly:
as §1

For the next data set, the system named is Fem-X. Description: Cytotoxicity against human Fem-X cells after 72 hrs by MTT assay. The format is functional, cell-based. Put shortly: as §1
The subject of another data set is MCF7. Description: Cytotoxicity against human MCF7 cells after 72 hrs by MTT assay. In kind it is functional, cell-based. Put shortly:
as §1

The subject of another data set is Mel-Kor. Description: Cytotoxicity against human Mel-Kor cells after 72 hrs by MTT assay. In kind it is functional, cell-based. Put shortly: as §1
For another data set, the system named is Jurkat. Description: Cytotoxicity against human Jurkat cells after 72 hrs by MTT assay. The format is functional, cell-based. In short, it runs like this:
as §1

The next data set relates to PBL. Description: Cytotoxicity against human PBL cells after 72 hrs by MTT assay. In kind it is cell-based. Put shortly: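 Lymphocytes were freshly isolated from peripheral blood of four healthy donors and pooled. 5×10^3 cells per well were treated with increasing concentrations in triplicate (DMSO stocks diluted in water) or 0.1% DMSO vehicle for 72 h. MTT was added for 2 h, then formazan dissolved in DMSO and read at 540 nm. IC50 was the concentration giving 50% viability relative to vehicle.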

Take `CCCn1cc([C+](c2cn(CCC)c3ccccc23)c2cn(CCC)c3ccccc23)c2ccccc21`: the pIC50 in the data set with HCT-116 [1] is 6.00; in the data set on K562, 6.70.

Take `CCCCCCCCCCn1cc([C+](c2cn(CCCCCCCCCC)c3ccccc23)c2cn(CCCCCCCCCC)c3ccccc23)c2ccccc21`: the pIC50 in the data set on HCT-116 [1] is 4.79; in the data set on K562 it was 4.91.

Consider `CCCCCCn1cc([C+](c2cn(CCCCCC)c3ccccc23)c2cn(CCCCCC)c3ccccc23)c2ccccc21`, for which the values for the pIC50 with HCT-116 [1] and with K562 were 6.52 and 7.13, respectively.

`c1ccc(Cn2cc([C+](c3cn(Cc4ccccc4)c4ccccc34)c3cn(Cc4ccccc4)c4ccccc34)c3ccccc32)cc1`: the negative-log IC50 (pIC50) with HCT-116 [1] is 4.82; in the data set on K562 it was 5.03.

For the molecule `c1ccc2c([C+](c3c[nH]c4ccccc34)c3c[nH]c4ccccc34)c[nH]c2c1`, the pIC50 was 5.64 in the data set on HCT-116 [1] and 5.80 in the data set on K562.

In the case of `CCCCn1cc([C+](c2cn(CCCC)c3ccccc23)c2cn(CCCC)c3ccccc23)c2ccccc21`, the pIC50 in the data set on HCT-116 [1] was 6.52; in the data set on K562 it was 7.05.

`CCn1cc([C+](c2cn(CC)c3ccccc23)c2cn(CC)c3ccccc23)c2ccccc21`: the figures for the pIC50 in the data set on HCT-116 [1] and with K562 were 5.89 and 6.70, respectively.

With `CCCCCn1cc([C+](c2cn(CCCCC)c3ccccc23)c2cn(CCCCC)c3ccccc23)c2ccccc21`, the outcome with HCT-116 [2], with HCT-116 [3], with HCT-116 [4], in the data set on HCT-116 [5], in the data set on HCT-116 [6] and with SK-BR-3 was Active. The outcome in the data set with SK-OV-3, in the data set with Fem-X, in the data set with MCF7, with Mel-Kor and in the data set on Jurkat was Active. Further, the pIC50 is 6.82 in the data set on HCT-116 [1] and 7.30 in the data set on K562. Moreover, the Activity entry in the data set with PBL is given as “Non-toxic”.

In the case of `Cn1cc([C+](c2cn(C)c3ccccc23)c2cn(C)c3ccccc23)c2ccccc21`, the pIC50 in the data set on HCT-116 [1] and in the data set with K562 was 5.49 each time.
